# Assay outcomes: PubChem BioAssay, Broad Institute
# Pf Dd2 inh = inhibitors of Plasmodium falciparum Dd2 growth. P. falciparum Dd2 growth, SYBR Green, 72 h; active compounds read low. activity change, % at 10 µM. 94,000 compounds, 2.3% hits. AID 1159554; in the data active means activity change below about -80%; inconclusive means no clear call, values can overlap the other calls
# IDH1 R132H inh = IDH1 R132H (human) inhibition. IDH1 R132H reductase, diaphorase/resazurin fluorescence, 60 min. inhibition, % at 10 µM. 70,000 compounds, 0.18% hits; in the data active means inhibition above about 34%; inconclusive means no clear call, values can overlap the other calls; inactive means below about 11%;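 further: 0% = DMSO and 100% = no enzyme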
# Target sequence (O75874 whole entry R132H): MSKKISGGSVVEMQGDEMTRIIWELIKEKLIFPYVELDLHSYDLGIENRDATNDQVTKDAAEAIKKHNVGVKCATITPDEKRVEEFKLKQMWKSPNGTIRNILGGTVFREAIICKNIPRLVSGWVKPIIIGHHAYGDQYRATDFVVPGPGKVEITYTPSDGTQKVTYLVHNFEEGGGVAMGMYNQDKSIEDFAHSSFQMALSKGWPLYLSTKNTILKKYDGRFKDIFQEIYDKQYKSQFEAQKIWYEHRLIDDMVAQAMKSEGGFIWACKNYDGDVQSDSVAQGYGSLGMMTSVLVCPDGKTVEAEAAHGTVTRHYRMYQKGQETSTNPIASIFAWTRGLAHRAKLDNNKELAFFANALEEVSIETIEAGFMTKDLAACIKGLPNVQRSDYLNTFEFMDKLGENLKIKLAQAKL
# T cruzi growth-1 = T. cruzi proliferation inhibition | T. cruzi beta-gal in NIH3T3, GalScreen luminescence, 90 h | inhibition, % at 8.34 µM | 77,000 compounds, 5.9% hits | AID 624255;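 active means mean inhibition above about 93%, with at least 55% of replicates each passing it, limit read from the data, passing the limit was not always enough; inconclusive means only one of those two conditions holds; inactive means neither condition holds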
# KDM4C inh = KDM4C (human) demethylase inhibition. GST-KDM4C 2-372, H3K9me3 peptide, LANCE TR-FRET. inhibition, % at 12.5 µM. 96,000 compounds, 0.15% hits. AID 720574. Q9H3R0;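 active means mean replicate inhibition above about 25%, with at least 55% of replicates also reaching it, limit read from the data, passing the limit was not always enough; inconclusive means only one of those two conditions met; inactive means neither condition met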
# Target sequence (Q9H3R0 2-372 limits assumed): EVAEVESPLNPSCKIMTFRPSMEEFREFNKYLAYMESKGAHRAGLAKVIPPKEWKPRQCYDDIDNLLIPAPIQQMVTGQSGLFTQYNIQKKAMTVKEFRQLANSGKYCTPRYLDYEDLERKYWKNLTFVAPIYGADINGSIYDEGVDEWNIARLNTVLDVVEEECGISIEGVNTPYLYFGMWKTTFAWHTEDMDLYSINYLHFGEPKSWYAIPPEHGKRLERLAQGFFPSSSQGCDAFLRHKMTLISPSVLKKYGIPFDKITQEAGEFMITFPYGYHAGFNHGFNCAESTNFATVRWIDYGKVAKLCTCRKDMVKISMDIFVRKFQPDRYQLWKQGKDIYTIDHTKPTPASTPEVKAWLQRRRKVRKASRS
#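 material = GST-tagged GASC-1 (JMJD2C) catalytic fragment, aa 2-372 | amount = enzyme final amount 10 nM | medium = HEPES buffer, pH 7.5, plus ascorbate | also added = H3K9me3 peptide substrate, Fe(II), 2-oxoglutarate | dosing = single dose | times = 30 min demethylation and 1 h detection at room temperature | detection = LANCE TR-FRET | read-out basis = Fall in 671/618 emission ratio as inhibition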
# T cruzi growth-2 = blocks T. cruzi growth in NIH3T3 host cells. T. cruzi beta-gal in NIH3T3, GalScreen luminescence, 90 h. 5,600 compounds, 72% hits. shares compounds with T cruzi growth-1. inhibition, % at 8.35 µM;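 active means mean replicate inhibition above about 95% and at least 55% of replicates individually reaching it, limit read from the data; inconclusive means only one of the two criteria is met; inactive means neither criterion is met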
# T cruzi growth-3 = blocks T. cruzi growth in NIH3T3 host cells; shares compounds with T cruzi growth-1; inhibition, % at 2.09 µM; 5,600 compounds, 21% hits; T. cruzi beta-gal in NIH3T3, GalScreen luminescence, 90 h;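 active means mean inhibition above about 95%, with at least 55% of replicates also reaching it, limit read from the data; inconclusive means meets just one of the two conditions; inactive means meets neither condition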;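 further: plate controls were neutral control median for no effect and positive control median for full effect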
# 3T3 cytotox = kills mouse NIH/3T3 fibroblasts; 5,600 compounds, 14% hits; cytotoxicity (signal decrease), % at 8.35 µM; shares compounds with T cruzi growth-1; NIH/3T3 viability, CellTiter-Glo ATP luminescence, 90 h;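 active means mean signal decrease across replicates above about 35% based on untreated-well scatter, with enough replicates individually passing, limit read from the data; inconclusive means no rule stated though some were filed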;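 further: 0% = median of neutral control wells and 100% = median of positive control wells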
# 3T3 cytotox 2 = kills mouse NIH/3T3 fibroblasts; shares compounds with T cruzi growth-1; NIH/3T3 viability, CellTiter-Glo ATP luminescence, 90 h; inhibition, % at 24.9 µM; 5,600 compounds, 56% hits; AID 651744;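 active means mean loss of cell viability signal at or above a set limit, and enough replicates individually reaching it; inconclusive means meets only the mean limit or only the replicate share; inactive means meets neither condition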;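 further: 0% = median of neutral control wells and 100% = median of positive control wells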
# Numbers without * were called inactive; ? = inconclusive; . = no result shown. Only some compounds are listed: those with a hit (about 5.8% of all), similar ones and a draw of the others.
SMILES,Pf Dd2 inh,IDH1 R132H inh,T cruzi growth-1,KDM4C inh,T cruzi growth-2,T cruzi growth-3,3T3 cytotox,3T3 cytotox 2
Cc1ccccc1C(=O)Nc1ccc(OCC(=O)O)cc1,.,0.4,.,.,.,.,.,.
C[C@@H]1CN([C@@H](C)CO)C(=O)Cc2cc(NC(=O)Nc3ccc(F)cc3)ccc2O[C@@H]1CN(C)Cc1ccncc1,-9.0,18.0,76.2,.,.,.,.,.
COc1cccc(S(=O)(=O)Nc2ccc3c(c2)[C@H]2C[C@H](CC(=O)NCc4ccccc4F)O[C@H](CO)[C@H]2O3)c1,-43.7,0.1,143.5*,0.0,97.9*,-0.1,-15.8,2.5
C[C@H]1CCCCO[C@@H](CN(C)S(=O)(=O)c2ccc(Cl)cc2)[C@@H](C)CN([C@@H](C)CO)C(=O)c2cc(NS(=O)(=O)c3ccccc3)ccc2O1,-83.0*,.,.,.,.,.,.,.
N#C[C@H]1[C@@H](c2ccc(-c3ccccc3F)cc2)[C@@H](CO)N1C(=O)C1CC1,27.4,-0.1,104.0*,-2.6,106.7*,61.6,27.4,?
COc1ccc(NC(=O)Cc2nc(-c3ccc(OC)cc3)cs2)cc1,.,-0.2,.,.,.,.,.,.
C[C@H]1CN([C@@H](C)CO)C(=O)c2cccc(NS(=O)(=O)c3ccc(Cl)cc3)c2O[C@H]1CN(C)Cc1ccc(Oc2ccccc2)cc1,-21.7,.,102.6,0.4,.,.,.,.
CNC(=O)C[C@@H]1CC[C@H]2[C@@H](COc3ccc(NC(=O)c4ccc5c(c4)OCO5)cc3C(=O)N2C)O1,-30.9,.,111.0*,-2.0,-2.7,-14.8,-3.0,-0.9
Cc1ccc(S(=O)(=O)N[C@H]2C=C[C@H](CC(=O)N3CCC(Cc4ccccc4)CC3)O[C@H]2CO)cc1,-19.3,-0.2,124.9*,-0.9,102.8*,-4.5,-1.4,8.5
C/C=C/c1ccc2c(c1)O[C@@H](CN(C)C(=O)Nc1cccc(F)c1)[C@@H](C)CN([C@H](C)CO)S2(=O)=O,-50.5,0.1,66.2,-1.3,.,.,.,.
CCCC#Cc1ccc([C@@H]2[C@H]3CN(S(=O)(=O)c4ccccc4C)CCCCN3[C@H]2CO)cc1,-50.8,.,110.7*,1.5,95.9*,?,?,106.1*
CN1CCCCN2[C@H](CO)[C@H](c3ccc(-c4cccnc4)cc3)[C@@H]2C1,-64.2,.,?,-0.2,75.7,32.5,2.0,-12.6
O=C(c1ccccn1)N1CC[C@@H]2[C@H]1c1cc(-c3ccc(F)cc3)ccc1N[C@@H]2CO,16.3,.,105.2*,-1.6,107.3*,63.1,15.0,30.2*
CCCC1=CC(=O)C(O)C1O (stereo not given),.,-0.1,.,.,.,.,.,.
COc1ccc(-c2ccc([C@@H]3[C@@H](CO)N(C(=O)c4cccc(F)c4)[C@H]3C#N)cc2)cc1,-28.9,.,?,-0.3,88.4,41.3,0.7,6.8
Cn1cnc(S(=O)(=O)N2CCCCN3[C@H](C2)[C@@H](c2ccc(-c4ccc(F)cc4)cc2)[C@@H]3CO)c1,37.5,.,23.4,0.0,.,.,.,.
O=C(O)CCc1ccc(-c2ccc(F)cc2)n1-c1cccc(C(=O)O)c1,.,-0.1,.,.,.,.,.,.
COc1ccccc1NC(=O)N1CCCCN2[C@H](C1)[C@@H](c1ccc(C#Cc3ccccc3)cc1)[C@@H]2CO,-47.6,.,107.0*,-2.9,99.3*,108.6*,35.8*,104.8*
C[C@H](CO)N1C[C@H](C)[C@H](CN(C)Cc2ccccc2)Oc2cc(C3=CCCCC3)ccc2S1(=O)=O,-9.1,-2.1,?,-1.4,100.4*,70.6,0.3,102.6*
CN1C(=O)c2cc(NC(=O)c3ccc(F)c(F)c3)ccc2OC[C@@H]2O[C@H](CC(=O)N[C@@H]3CCN(Cc4ccccc4)C3)CC[C@H]21,.,.,105.8*,-0.3,113.8*,50.1,-14.0,-9.7
O=C(CN1C(=O)c2cccc3cccc1c23)NCc1ccco1,.,-0.3,.,.,.,.,.,.
Cc1ccc(S(=O)(=O)N(C)C[C@H]2OCCCC[C@@H](C)Oc3ccc(NS(=O)(=O)c4ccc(F)cc4)cc3C(=O)N([C@H](C)CO)C[C@H]2C)cc1,-75.9,-1.1,108.9*,-0.7,102.6*,?,-18.6,-30.0
CN1C(=O)c2cc(NC(=O)Cc3cccs3)ccc2OC[C@@H]2O[C@@H](CC(=O)N[C@H]3CCN(Cc4ccccc4)C3)CC[C@H]21,.,.,82.2,-2.1,.,.,.,.
C[C@H]1CN([C@@H](C)CO)S(=O)(=O)c2ccc(-c3ccncc3)cc2O[C@H]1CN(C)C(=O)c1ccc2c(c1)OCO2,-50.8,-1.1,102.3*,-1.8,102.8*,89.4,24.4,43.7*
Cc1ccccc1S(=O)(=O)N1CC[C@@H]2[C@H](CO)Nc3ccc(-c4ccccc4F)cc3[C@@H]21,-11.9,.,109.8*,0.9,97.4*,76.6,7.7,105.6*
SMILES,Pf Dd2 inh,IDH1 R132H inh,T cruzi growth-1,KDM4C inh,T cruzi growth-2,T cruzi growth-3,3T3 cytotox,3T3 cytotox 2
COc1ccccc1S(=O)(=O)N(C)C[C@H]1Oc2cc(Br)ccc2S(=O)(=O)N([C@@H](C)CO)C[C@H]1C,4.5,.,.,0.5,.,.,.,.
COC(=O)c1ccc(NC(=O)CN2C(=O)C3C4CC(c5ccccc5)C(C4)C3C2=O)cc1 (stereo not given),.,0.3,.,.,.,.,.,.
COc1ccc(-c2ccc([C@@H]3[C@H](C#N)N(C(=O)c4cccc(F)c4)[C@H]3CO)cc2)cc1,12.0,.,103.3*,-4.9,105.3*,40.8,9.0,30.7*
CCCC#Cc1ccc([C@H]2[C@H](CO)N3CCCCN(S(=O)(=O)c4ccccc4C)C[C@@H]23)cc1,-20.9,.,95.6*,-1.2,85.8,99.3*,?,103.4*
CCN(C[C@@H]1[C@@H](c2ccccc2)[C@@H](CO)N1C(=O)C1CC1)C(=O)NC1CCCC1,3.4,.,16.2,-2.3,.,.,.,.
CS(=O)(=O)N(CC(=O)Nc1cccc(Br)c1)c1cc(Cl)c(Cl)cc1Cl,.,0.2,.,.,.,.,.,.
C[C@@H]1CCCCO[C@H](CN(C)S(=O)(=O)c2ccc(Cl)cc2)[C@@H](C)CN([C@@H](C)CO)C(=O)c2cc(N(C)C)ccc2O1,-37.8,0.5,99.9*,0.1,111.4*,28.4,-16.9,-17.9
Cc1nnc(SCC(=O)c2ccc3c(c2)OCCO3)s1,.,0.4,.,.,.,.,.,.
COc1ccccc1S(=O)(=O)N1CC[C@@H]2[C@@H](CO)N(C)c3ccc(-c4cccc(C#N)c4)cc3[C@@H]21,-7.3,.,97.3*,2.2,106.5*,72.3,14.7,19.3
C[C@@H]1CN([C@@H](C)CO)S(=O)(=O)c2ccc(C#CC3CC3)cc2O[C@@H]1CN(C)Cc1ccccc1,-40.3,-1.0,37.2,-1.8,.,.,.,.
CCc1ccc(-n2nc3ccc(NC(=O)COc4ccccc4[N+](=O)[O-])cc3n2)cc1,.,-0.1,.,.,.,.,.,.
OC[C@@H]1[C@H](c2ccc(-c3cccnc3)cc2)[C@@H]2CN(CC3CC3)CCCCN12,-71.8,.,104.3*,0.0,66.6,16.6,0.5,-9.2
